# Measured values gathered from unrelated publications.
# Target: Serine/threonine-protein kinase TAO1 (TAOK1, Homo sapiens, UniProt Q7L7X3)
# One construct used (Q7L7X3 1-1001): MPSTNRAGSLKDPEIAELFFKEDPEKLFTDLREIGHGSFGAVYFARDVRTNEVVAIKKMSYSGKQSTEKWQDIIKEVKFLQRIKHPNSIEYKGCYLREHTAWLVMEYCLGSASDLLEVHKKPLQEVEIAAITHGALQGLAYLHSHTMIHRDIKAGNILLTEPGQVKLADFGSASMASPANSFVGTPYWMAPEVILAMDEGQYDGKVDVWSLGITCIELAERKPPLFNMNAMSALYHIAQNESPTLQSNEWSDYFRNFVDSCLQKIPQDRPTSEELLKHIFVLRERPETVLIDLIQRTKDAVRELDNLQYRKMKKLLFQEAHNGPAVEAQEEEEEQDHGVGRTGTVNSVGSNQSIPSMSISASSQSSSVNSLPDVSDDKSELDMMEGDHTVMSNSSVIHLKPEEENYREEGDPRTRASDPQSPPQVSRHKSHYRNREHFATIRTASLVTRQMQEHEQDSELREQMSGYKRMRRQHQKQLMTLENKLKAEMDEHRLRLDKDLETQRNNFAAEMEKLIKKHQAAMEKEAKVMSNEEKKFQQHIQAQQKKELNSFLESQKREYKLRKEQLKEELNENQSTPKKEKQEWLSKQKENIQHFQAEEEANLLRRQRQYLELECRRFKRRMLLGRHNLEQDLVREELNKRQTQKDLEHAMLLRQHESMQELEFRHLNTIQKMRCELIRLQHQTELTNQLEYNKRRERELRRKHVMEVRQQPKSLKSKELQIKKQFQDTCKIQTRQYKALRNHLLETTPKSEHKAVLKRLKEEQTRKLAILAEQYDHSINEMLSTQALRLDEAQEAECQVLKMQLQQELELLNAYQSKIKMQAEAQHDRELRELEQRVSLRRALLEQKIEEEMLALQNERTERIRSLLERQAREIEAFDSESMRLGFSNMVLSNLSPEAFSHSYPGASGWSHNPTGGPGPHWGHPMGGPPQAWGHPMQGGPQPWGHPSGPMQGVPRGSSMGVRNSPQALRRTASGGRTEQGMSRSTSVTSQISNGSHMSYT
SMILES,observed,mode,technique,tested at,measurement,result
CCN(CC)c1ccc(C2=NNC(=O)CC2C)cc1[N+](=O)[O-] (centres unmarked),enzyme activity,inhibitor,,10 µM,remaining activity,115%
Cc1cc(C)c(-n2ccn3nc(-c4cccnc4)cc23)cc1NC(=O)c1cc(C#N)cc(S(F)(F)(F)(F)F)c1,cell-free assay,,competition with immobilised ligand,0.1 µM,remaining binding,45.2%
COc1cc(Nc2cnc(C#N)c(O[C@H](C)CN(C)C)n2)ncc1-c1cnn(C)c1,enzyme activity,inhibitor,radiometric,1 µM,remaining activity,87%
CC(C)(O)[C@H]1CC[C@H](Nc2ccc3ncc(-c4cccc(C(F)(F)F)c4)n3n2)CC1,enzyme activity,inhibitor,,1 µM,remaining activity,82.6%
CCCOc1ccc(OC)c(F)c1C(=O)c1ccc(C(=O)N[C@@H]2CNC[C@H]2NC(=O)c2ccc3[nH]ncc3c2)cc1,enzyme activity,inhibitor,,10 µM,remaining activity,74%
CS(=O)(=O)c1cc(C2(NC(=O)c3cncc4c3cnn4-c3ccc(F)cc3)CC2)ccn1,cell-free assay,,competition with immobilised ligand,1 µM,remaining binding,94%
Cc1ccc(C(=O)Nc2ccc(CN3CCN(C)CC3)c(C(F)(F)F)c2)cc1C#Cc1cnc2cccnn12,enzyme activity,inhibitor,,23.5 nM,remaining activity,67%
O=C(Nc1cnn(-c2csc(C(=O)NC3COC3)c2)c1)Nc1ccccc1Cl,enzyme activity,inhibitor,,5 µM,remaining activity,122%
FC(F)c1nc2ccccc2n1-c1nc(N2CCOCC2)nc(N2CCOCC2)n1,enzyme activity,inhibitor,,10 µM,remaining activity,93%
N#CCCc1ccc2c(c1)-c1[nH]c3ccc([N+](=O)[O-])cc3c1CC(=O)N2,cell-free assay,,,0.5 µM,remaining signal,73.1%
Nc1nc(Nc2ccc(S(N)(=O)=O)cc2)sc1C(=O)c1ccccc1[N+](=O)[O-],enzyme activity,inhibitor,,0.1 µM,inhibition,60 to 66%
CO[C@@H](C)c1c(Nc2ccc([C@H](N(C)C(=O)C3CCS(=O)(=O)CC3)C(F)(F)F)cc2)cnc2cc(Cl)nn12,cell-free assay,,competition with immobilised ligand,1 µM,remaining binding,100%
CCN(CC)CCNC(=O)c1c(C)[nH]c(/C=C2\C(=O)Nc3ccc(F)cc32)c1C,cell-free assay,,,0.5 µM,remaining signal,71.5%
FC(F)(F)Oc1cccc(-c2cnc3ccc(-c4ccncc4)nn23)c1,enzyme activity,inhibitor,radiometric,1 µM,activity vs control,83%
CN(C)C(=O)Cn1cc(-c2nc(C3(c4ccc(-c5cnc(N)nc5)cc4)CC3)no2)cn1,cell-free assay,,competition with immobilised ligand,1 µM,remaining binding,86%
CNC(=O)c1cc(Oc2ccc(NC(=O)Nc3ccc(Cl)c(C(F)(F)F)c3)cc2)ccn1,cell-free assay,,,0.5 µM,remaining signal,82%
COc1cc(-c2cn(C3CCc4ccccc4N(CC(F)(F)F)C3=O)nn2)ccc1-n1ccc(C)n1 (centres unmarked),cell-free assay,,competition with immobilised ligand,1 µM,remaining binding,92%
Cc1cc(NC(=O)c2cccc3cc(-c4cccc5[nH]nc(N)c45)ccc23)ccc1F,enzyme activity,inhibitor,,0.1 µM,activity vs control,103%
Cc1c(C(=O)O)cc(-c2ccc(C3CCNCC3)cc2)c2ccc(-c3ccc(C(F)(F)F)cc3)cc12,binding,,competition with immobilised ligand,1 µM,remaining binding,100%
CN1CC(Oc2cnc(C#N)cc2-c2ccn3nc(NC(=O)C4CC4)cc3c2)C1,enzyme activity,inhibitor,,1 µM,inhibition,-1%
